# Assay results taken from PubChem BioAssay AID493230 (Broad Institute, 2011).
# Values joined by “and” are separate entries in the source; they are usually repeats but may differ in a detail not shown here. Equal entries are not always repeated. Active and inactive are the calls of the source.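 The calls were made as follows: active = VEGF mRNA rise whose fitted curve reaches 40% activation within the highest concentration tested on that sample; inactive = the rest, including effects opposite to expected.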
# Test system: not listed separately
# Experiment: VEGF mRNA induction by HIF pathway activators, dose response, orthogonal assay for HIF pathway activator project, cell-based, U2OS, RT-PCR, dry powder, set 3 (AID 493230)
# Conditions: U2OS VEGF mRNA induction, RT-PCR; at 38 µM (top of the series)
# Method in brief: (§1)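 Assay system: U2OS osteosarcoma cells / Medium: DMEM without phenol red, 10% FBS / Schedule: 24 h plating, then 24 h compound exposure at 37 °C / Technique: TaqMan RT-PCR, VEGF-A vs beta-actin / Benchmarks: DMSO control / Repeats: duplicates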
row,SMILES,activation
1,O=C(NCC1CCCCC1)c1cc(-c2ccccc2)on1,5.37% (inactive)
2,O=C(c1cc(-c2ccccc2)on1)N1CCC(CO)CC1,2.91% (inactive)
3,O=C(Nc1cnc2ccccc2c1)c1cc(-c2ccccc2)on1,4.77% (inactive)
4,Cc1ccc(CNC(=O)c2cc(-c3ccccc3)on2)cc1,-2.87% (inactive)
5,O=C(Nc1ncc(-c2ccccc2)o1)c1cc(-c2ccccc2)on1,6.52% (inactive)
6,O=C(c1cc(-c2ccccc2)on1)N1CCC(N2CCOCC2)CC1,12.2% (inactive)
7,Cc1cccc(CNC(=O)c2cc(-c3ccccc3)on2)c1,9.8% (inactive)
8,O=C(NC1Cc2ccccc2C1)c1cc(-c2ccccc2)on1,-6% (inactive)
9,O=C(NCCN1CCCCC1)c1cc(-c2ccccc2)on1,2.31% (inactive)
10,O=C(NCc1ccccc1)c1cc(-c2ccccc2)on1,-3.24% (inactive)
11,O=C(Nc1ccc2ccccc2n1)c1cc(-c2ccccc2)on1,6.04% (inactive)
12,Cc1ccc(NC(=O)c2cc(-c3ccccc3)on2)cn1,4.97% (inactive)
13,O=C(c1cc(-c2ccccc2)on1)N1CCc2cccnc21,-0.596% (inactive)
14,O=C(Nc1nnc(-c2ccccc2)s1)c1cc(-c2ccccc2)on1,2.88% (inactive)
15,Cn1c(NC(=O)c2cc(-c3ccccc3)on2)nc2ccccc21,-8.77% (inactive)
16,O=C(Nc1nc(-c2ccccc2)cs1)c1cc(-c2ccccc2)on1,12.2% (inactive)
17,O=C(c1cc(-c2ccccc2)on1)N1CCC(N2CCCC2)CC1,5.5% (inactive)
18,CN(C)CCNC(=O)c1cc(-c2ccccc2)on1,-3.96% (inactive)
19,CN1CCN(C(=O)c2cc(-c3ccccc3)on2)CC1,-2.38% (inactive)

# Test system: U2OS VEGF mRNA induction, RT-PCR
# Experiment: as above
# Conditions: not given
# Method in brief: as §1
row,SMILES,AC40
1,c1ccc(-c2nnc(-c3ccccn3)nc2NCCN2CCOCC2)cc1,7.65 µM
2,Clc1cccc(CNc2nc(-c3ccccn3)nnc2-c2ccccc2)c1,0.953 µM
3,CCCCNC(=O)c1cc(-c2ccccc2)on1,25 µM
4,OCC1CCN(c2nc(-c3ccccn3)nnc2-c2ccccc2)CC1,10.9 µM
5,O=C(Nc1cn2ccccc2n1)c1cc(-c2ccccc2)on1,5.31 µM
6,CN(C)c1nc(-c2ccccn2)nnc1-c1ccccc1,6.76 µM
7,OCCCNc1nc(-c2ccccn2)nnc1-c1ccccc1,8.68 µM
8,c1ccc(-c2nnc(-c3ccccn3)nc2NCC2CC2)cc1,2.29 µM
9,C[C@@H](Nc1nc(-c2ccccn2)nnc1-c1ccccc1)C1CCCCC1,0.545 µM
10,c1ccc(-c2nnc(Nc3nc(-c4ccccn4)nnc3-c3ccccc3)s2)cc1,1.08 µM
11,O=C(NCCCn1ccnc1)c1cc(-c2ccccc2)on1,17.2 µM
12,CN1CCN(c2nc(-c3ccccn3)nnc2-c2ccccc2)CC1,5.84 µM
13,Cc1ccc(CNc2nc(-c3ccccn3)nnc2-c2ccccc2)cc1,1.01 µM
14,CC(C)(C)CCNC(=O)c1cc(-c2ccccc2)on1,> 38 µM (inactive)
15,C=CCNc1nc(-c2ccccn2)nnc1-c1ccccc1,4.08 µM
16,C[C@@H](Nc1nc(-c2ccccn2)nnc1-c1ccccc1)c1ccccc1,1.45 µM
17,Cn1c(-c2ccccc2)cnc1NC(=O)c1cc(-c2ccccc2)on1,24.6 µM
18,Oc1ccc(CN2CCC(Cc3ccccc3)CC2)c2cccnc12,6.73 µM
19,Cc1cccc(NC(=O)c2cc(-c3ccccc3)on2)n1,> 38 µM (inactive)
20,O=C(NCCCN1CCOCC1)c1cc(-c2ccccc2)on1,28 µM
21,Cc1ccc(CNc2nc(-c3ccccn3)nnc2-c2ccccc2)cc1C,0.83 µM
22,c1ccc(CCNc2nc(-c3ccccn3)nnc2-c2ccccc2)cc1,5.17 µM
23,O=C(NC1CCc2ccccc2C1)c1cc(-c2ccccc2)on1 (configuration not stated),> 38 µM (inactive)

row,SMILES,AC40
1,CC(Nc1nc(-c2ccccn2)nnc1-c1ccccc1)c1ccccc1 (configuration not stated),1.55 µM
2,c1ccc(-c2nnc(-c3ccccn3)nc2NCc2ccccn2)cc1,4.1 µM
3,c1ccc(-c2nnc(-c3ccccn3)nc2NCCCN2CCOCC2)cc1,6.44 µM
4,c1ccc(-c2nnc(-c3ccccn3)nc2Nc2nc3ccccc3s2)cc1,0.427 µM
5,CC(C)(C)CCNc1nc(-c2ccccn2)nnc1-c1ccccc1,0.782 µM and 0.753 µM
6,O=C(Nc1nc2ccccc2s1)c1cc(-c2ccccc2)on1,> 38 µM (inactive)
7,COc1ccccc1N1CCN(Cc2ccc(O)c3ncccc23)CC1,0.384 µM
8,OCC1CCN(Cc2ccc(O)c3ncccc23)CC1,2.6 µM
9,COc1cccc(CNc2nc(-c3ccccn3)nnc2-c2ccccc2)c1,1.21 µM
10,c1ccc(-c2nnc(-c3ccccn3)nc2N2CCC(N3CCOCC3)CC2)cc1,6.33 µM
11,c1ccc(-c2nnc(-c3ccccn3)nc2NCc2cccnc2)cc1,3.44 µM
12,COc1ccc(CNc2nc(-c3ccccn3)nnc2-c2ccccc2)cc1,1.24 µM
13,c1ccc(-c2nnc(-c3ccccn3)nc2N2CCC(C3CCCCC3)C2)cc1 (configuration not stated),0.535 µM
14,c1ccc(-c2nnc(-c3ccccn3)nc2N2CCN(c3ccncc3)CC2)cc1,2.91 µM
15,O=C(Nc1ncc2ccccc2n1)c1cc(-c2ccccc2)on1,29.4 µM
16,C[C@H](Nc1nc(-c2ccccn2)nnc1-c1ccccc1)C1CCCCC1,1.06 µM
17,c1ccc(-c2ccc(CNc3nc(-c4ccccn4)nnc3-c3ccccc3)cc2)cc1,0.276 µM
18,c1ccc(-c2cccc(CNc3nc(-c4ccccn4)nnc3-c3ccccc3)c2)cc1,0.529 µM
19,Oc1ccc(CNC2Cc3ccccc3C2)c2cccnc12,12.9 µM
20,Cc1cccc(CNc2nc(-c3ccccn3)nnc2-c2ccccc2)c1,1.48 µM
21,Oc1ccc(CN2CCC3CCCCC3C2)c2cccnc12 (configuration not stated),1.58 µM
22,CC(C)(C)c1ccc(CNc2nc(-c3ccccn3)nnc2-c2ccccc2)cc1,0.401 µM
23,Oc1ccc(CNC2CCc3ccccc32)c2cccnc12 (configuration not stated),27.1 µM

row,SMILES,AC40
1,Oc1ccc(CN2CCc3ccccc3C2)c2cccnc12,3.02 µM and 6.18 µM
2,c1ccc(-c2nnc(-c3ccccn3)nc2N2CCC(c3ccccc3)C2)cc1 (configuration not stated),1.05 µM
3,Cc1ccc(Nc2nc(-c3ccccn3)nnc2-c2ccccc2)cn1,4.94 µM
4,c1ccc(-c2nnc(-c3ccccn3)nc2NCCc2ccccn2)cc1,6.47 µM
5,CC1CN(Cc2ccc(O)c3ncccc23)CC(C)O1 (configuration not stated),12.5 µM
6,O=C(c1cc(-c2ccccc2)on1)N1CCN(c2ccncc2)CC1,35.8 µM
7,Cc1ccccc1CNC(=O)c1cc(-c2ccccc2)on1,> 38 µM (inactive)
8,Cc1ccccc1CNc1nc(-c2ccccn2)nnc1-c1ccccc1,0.853 µM
9,O=C(NCCCCO)c1cc(-c2ccccc2)on1,9.04 µM
10,CC(C)(C)OC(=O)N1CCN(Cc2ccc(O)c3ncccc23)CC1,9.12 µM
11,c1ccc(-c2nnc(-c3ccccn3)nc2NCC2CCCCC2)cc1,1.4 µM
12,c1ccc(-c2csc(Nc3nc(-c4ccccn4)nnc3-c3ccccc3)n2)cc1,0.495 µM
13,N#CC1(c2ccccc2)CCN(Cc2ccc(O)c3ncccc23)CC1,31.9 µM
14,Cc1cccc(Nc2nc(-c3ccccn3)nnc2-c2ccccc2)n1,2.98 µM
15,c1ccc(-c2nnc(-c3ccccn3)nc2NCC2CCOCC2)cc1,6.69 µM
16,c1ccc(-c2cnc(Nc3nc(-c4ccccn4)nnc3-c3ccccc3)s2)cc1,0.433 µM
17,O=C(NCCCO)c1cc(-c2ccccc2)on1,15.7 µM
18,Cn1c(-c2ccccc2)cnc1Nc1nc(-c2ccccn2)nnc1-c1ccccc1,4.51 µM
19,O=C(NCCN1CCOCC1)c1cc(-c2ccccc2)on1,29.1 µM
20,O=C(NCC1CC1)c1cc(-c2ccccc2)on1,24.9 µM
21,c1ccc(-c2nnc(-c3ccccn3)nc2Nc2cnc3ccccc3n2)cc1,1.48 µM
22,c1ccc(CNc2nc(-c3ccccn3)nnc2-c2ccccc2)cc1,1.45 µM
